Compound activity as filed in PubChem.
In the library only some 5.4% were active in any assay of this set; here they are far more common.
HePTP inhibitor: blocks human HePTP tyrosine phosphatase; P35236; recombinant HePTP phosphatase activity, OD absorbance; inhibition, % at 20 µM; 110,000 compounds, 0.64% hits; AID 521; in the data active = inhibition above about 50%;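 note: plate controls were vehicle for no effect and reference inhibitor for full effect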
Target sequence (P35236 whole entry, looked up): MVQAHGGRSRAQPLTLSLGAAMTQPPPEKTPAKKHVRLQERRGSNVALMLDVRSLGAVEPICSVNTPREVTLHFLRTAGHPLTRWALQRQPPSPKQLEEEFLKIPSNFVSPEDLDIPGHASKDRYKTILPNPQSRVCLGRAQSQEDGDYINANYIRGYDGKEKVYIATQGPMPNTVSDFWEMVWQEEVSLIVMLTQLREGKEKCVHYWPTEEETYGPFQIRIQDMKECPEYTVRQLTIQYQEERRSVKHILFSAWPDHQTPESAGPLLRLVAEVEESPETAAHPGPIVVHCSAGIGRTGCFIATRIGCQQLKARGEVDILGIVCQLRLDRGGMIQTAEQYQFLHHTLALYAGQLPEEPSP
tolC growth inh: E. coli tolC mutant growth inhibition. E. coli BW25113 tolC mutant growth, OD615. growth inhibition, % at 10 µM (by protocol). 65,000 compounds, 2.2% hits;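 active = growth inhibition at or above a cutoff equal to the mean over every tested compound plus 3 SD, cut at about 60% in these data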;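 note: growth measured after 20 h incubation at 37 °C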
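Test system: tolC-deleted E. coli BW25113 | Medium: LB with kanamycin 50 µg/mL | Compound dosing: Single concentration, 10 µM final per compound | Schedule: 37 °C, 20 h exposure | Measured by: OD at 615 nm | Evaluation: Percent growth inhibition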
E coli WT exp: blocks growth of wild type E. coli BW25113. OD600 absorbance. growth inhibition, % at 100 µM. 98,000 compounds, 0.15% hits. AID 710;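 active = growth inhibition above about 50% at one test dose, limit read from the data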;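 note: growth measured after 20 h incubation at 37 °C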
PLAP activator: activators of human placental alkaline phosphatase | purified PLAP enzyme, luminescent substrate read-out; stronger effect = higher value | activation fold at 20 µM | 96,000 compounds, 1.2% hits | AID 696; in the data active = activation fold above about 2
PostGolgi ctrl: yeast control strain growth, post-Golgi counter-screen | efflux-deficient yeast background strain, growth absorbance A615, 16 h | inhibition, % at 10 µM | 98,000 compounds, 5% hits
PostGolgi yeast: growth inhibition of a yeast mutant, post-Golgi transport screen | AID 739 | 98,000 compounds, 0.9% hits | inhibition, % at 10 µM | post-Golgi transport phenotypic cell assay;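 note: yeast cells grown in 1536-well plates; yeast grown about 18 h at 30C before absorbance read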
Starred values were filed as active, the others as inactive; nt = no result shown; ! = a repeat was not active. Cut-off read from the data, not from the text of the source, unless noted: active = inhibition above about 30%; inactive = the rest.

SMILES	HePTP inhibitor	tolC growth inh	E coli WT exp	PLAP activator	PostGolgi ctrl	PostGolgi yeast
CN1C(=O)/C(=C2\SC(=S)N(C(CCC(=O)O)C(=O)O)C2=O)c2ccccc21 (stereo unspecified)	11	-5	7	0.9	1	-6
Cc1cc(/C=C2\SC(=S)NC2=O)c(C)n1C1CC1	nt	nt	-11	1	56*	0
CCOc1ccc(NC(=O)c2cccc(F)c2)cc1	-12	nt	nt	nt	nt	nt
O=C(Cn1nnc2ccccc21)NNC(=S)Nc1ccccc1	-1	nt	nt	nt	nt	nt
COCCCn1c(SCc2cccc(C(F)(F)F)c2)nc2cc(OC)c(OC)cc2c1=N	nt	nt	10	1.3	42*	15
COc1ccc(NC(C)C(=O)Nc2ccc(C(C)(C)C)cc2)cc1Cl (stereo unspecified)	nt	nt	0	1.5	34*	-5
O=C(O)CCCCCN1C(=O)C(=O)/C(=C(/O)c2ccc([N+](=O)[O-])cc2)C1c1ccc2c(c1)OCO2 (stereo unspecified)	104*	nt	nt	nt	nt	nt
Cc1cc(NC(=O)c2ccc(Cn3nc(C)c(Br)c3C)o2)no1	3	6	0	0.9	10	-5
CC1=NNC(=O)C1C(c1ccccc1)C(C#N)C#N (stereo unspecified)	nt	nt	2	2.2*	3	0
Cc1sc(NC(=O)c2cc(Cl)ccc2Cl)c(C#N)c1C	103*	nt	nt	nt	nt	nt
CCN(CC)S(=O)(=O)c1ccc(NC2CCCc3ccccc32)nc1 (stereo unspecified)	3	16	-10	nt	48*	4
CSc1nc2ccc(NS(=O)(=O)c3ccc4c(c3)OCCO4)cc2s1	1	100*	-10	1.2	32*	8
COc1ccc(N2C(=O)/C(=C/c3ccc(Br)o3)SC2=S)cc1	51*	nt	nt	nt	nt	nt
C=CCNC(=O)c1onc(CSc2ccccc2)c1C(=O)O	nt	nt	-5	0.9	17	-4
Cc1nnc2n1N=CC=C(c1ccccc1)S2	0	2	7	0.9	-5	26
O=C(Nc1ccc2c(c1)N(Cc1ccccc1)C(=O)c1ccccc1S2)NC1CC1	nt	nt	-3	2.1*	7	-6
Cc1ccc(OC(F)F)c(NC(=O)Nc2cccc(C(F)(F)F)c2)c1	nt	nt	2	0.7	56*	-2
COc1ccc2[nH]c3c(=O)n(CCCCC(=O)N4CCC(C(N)=O)CC4)c(=S)[nH]c3c2c1	0	100*	5	1	8	-3
Cc1cccc(N2CCN(C(=O)c3cc4c(=O)n(C)c5ccccc5c4n3C)CC2)c1C	-6	-2	-13	0.9	40*	3
CCOc1ccc(C(=O)Nc2ccc3oc(-c4ccccc4F)nc3c2)cc1Cl	3	nt	nt	nt	nt	nt
CN(CC(=O)Nc1ccc(Cl)cc1)S(=O)(=O)c1cccc2cccnc12	8	18	-3	0.8	10	3
OC(CNCC1CCCO1)Cn1c2ccc(Cl)cc2c2cc(Cl)ccc21 (stereo unspecified)	nt	nt	65*	1.5	103*	90*
O=C(CC(C(=O)O)N1CCOCC1)c1ccccc1 (stereo unspecified)	103*	nt	nt	nt	nt	nt
O=C(Nc1nnc(-c2ccc3c(c2)CCCC3)o1)c1ccccc1	nt	nt	25	1.2	11	100*
COC(=O)c1ccc(C(=O)OC)c(NC(=O)COC(=O)CC2CC3CCC2C3)c1 (stereo unspecified)	nt	nt	-13	1.4	33*	1
SMILES	HePTP inhibitor	tolC growth inh	E coli WT exp	PLAP activator	PostGolgi ctrl	PostGolgi yeast
CCOc1ccccc1NC(=O)CN1C(=O)COc2ccc(Cl)cc21	7	-1	0	0.9	1	-1
CCOC(=O)C1=C(C)NC(SCC(=O)OC)=C(C#N)C1c1ccc(C(=O)OC)cc1 (stereo unspecified)	-7	29	5	1.8	14	16
O=C(CC(C(=O)N1CCc2ccccc21)n1ccnc1)NCc1cccnc1 (stereo unspecified)	-8	-9	5	nt	6	33*
Cc1ccc(Cl)cc1NC(=O)COC(=O)CC1CC2CCC1C2 (stereo unspecified)	nt	nt	-6	0.7	-1	19
CCC(C)Nc1nc2c(c(=O)n(C)c(=O)n2C)n1Cc1ccc(F)cc1 (stereo unspecified)	5	19	1	1	35*	-7
COc1cccc2c(=O)c3c(cnn3C)n(C)c12	8	34	12	0.8	-6	42*
Cc1cc(-c2ccccc2)n(-c2ccc(C(=O)N3CCN(c4ncccn4)CC3)cc2)n1	5	11	-3	1.6	61*	-3
O=c1c2ccccc2c(-c2ccccc2)nn1Cc1ccc(Cl)cc1	nt	nt	-10	0.9	6	-8
Cc1ccc(/C(O)=C2\C(=O)C(=O)N(c3cc(C)on3)C2c2cccc(Br)c2)cc1 (stereo unspecified)	-3	65*	-7	1.2	-1	2
COc1ccc(NC(=O)/C(Cl)=C(/Cl)S(=O)(=O)Cc2ccccc2)cn1	nt	nt	12	0.8	78*	17
CCOC(=O)N1CCN(C(=O)C2CCN(S(=O)(=O)c3c(C)cc(C)cc3C)CC2)CC1	nt	nt	2	1.8	11	1
Cc1ccc2c(CSc3nc4ccccc4c(=O)n3CCCO)cc(=O)oc2c1C	nt	nt	-3	1.5	32*	-3
CCn1c(=O)c2c3c(sc2n2c(=S)[nH]nc12)CCC3	nt	nt	8	1	6	-5
COc1ccc(Br)cc1Cn1c(=O)[nH]c2cc([N+](=O)[O-])ccc21	9	nt	nt	nt	nt	nt
N#CC1=C(N)Oc2cc3c(cc2C1c1ccc(Cl)cc1)OCO3 (stereo unspecified)	5	8	-9	0.8	30*	-4
Cc1cc(N2C(=O)C(=O)/C(=C(/O)c3ccc(F)cc3)C2c2cccc(Br)c2)no1 (stereo unspecified)	9	9	-1	1.2	11	7
CCOc1ccc(C(=O)c2cccc([N+](=O)[O-])c2)cc1	7	nt	nt	nt	nt	nt
COC(=O)c1cn(Nc2ncc(C(F)(F)F)cc2Cl)c(=O)c2ccccc12	nt	nt	2	0.9	40*	-5
CCCCNc1c([N+](=O)[O-])c(=O)n(C)c2ccccc12	8	nt	nt	nt	nt	nt
CN1C(=O)C2(Oc3ccccc3C3CC(c4ccccc4)=NN32)c2ccccc21 (stereo unspecified)	nt	nt	-11	1	51*	-6
O=C(c1ccc2c(=O)n(C3CCCC3)c(=S)[nH]c2c1)N1CCN(C2CCCCC2)CC1	-4	68*	4	1.4	9	0
COC(=O)C1=C(C)N(C)C(C)=C(C(=O)OC)C1c1ccc(F)c(Br)c1	2	73*	6	0.9	53*	9
COc1ccc(NC(=O)N2CCC(O)(c3cccnc3)CC2)c(OC)c1	2	-21	3	1.1	4	0
Cc1c(C(=O)Nc2cccc3cccnc23)oc2ccccc12	6	-12	-13	1	-7	1
FC(F)(F)c1cnc(N2CCC(=NOCc3ccc(Cl)cc3)CC2)c(Cl)c1	nt	nt	9	1	0	16
CC(NC(=O)/C(C#N)=C/c1cn[nH]c1-c1ccccc1)c1ccccc1 (stereo unspecified)	nt	nt	2	1.8	-1	-4
COc1ccc2c(c1)c(=O)oc1cc(OCC(=O)N3CCCC(C)C3)ccc12 (stereo unspecified)	2	24	-4	1.3	59*	5
CCOc1ccccc1NC(=O)CSc1ccccn1	-1	nt	nt	nt	nt	nt
O=C(c1cc2ccccc2o1)N1CCN(c2ccccc2Cl)CC1	3	100*	-10	1.1	40*	1
O=C(Nc1nc2c(s1)CCCC2)c1cccs1	7	4	1	1.1	11	-5
